# Sampled rows, rich in hits. Any-hit rate of the full collection: about 3%.
# Rad51 HR inh – blocks human Rad51 in homologous recombination. Q06609. hRad51 DNA strand exchange, fluorescence dequenching. inhibition, % at 10 µM. 0.085% of 200,000 active;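 active = inhibition above 40% at the single screening dose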;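 note: 0% = DMSO control wells and 100% = blanks with heterologous ssDNA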
#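 Assay system: Human Rad51 nucleoprotein filaments preassembled on unlabelled ssDNA | Reagent: Donor/quencher-labelled 47-bp dsDNA substrate | Doses: One concentration, 10 µM final | Times: 37 °C 15-min filament assembly, 30-min compound preincubation, 15-min exchange | Technique: Fluorescein emission 520 nm, excitation 485 nm | Benchmarks: Plate control and blank wells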
# ROMK mod – modulators of human ROMK potassium channel | P48048 | AID 1918 | Tet-inducible ROMK, thallium flux fluorescence; actives lie on both sides | B-score at 10 µM | 2% of 130,000 active;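 active = signal ratio slope over the read window, or its plate-corrected B-score, at least 3 SD from the plate mean, either direction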;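 note: B-score of the F/F0 ratio slope over 7 to 12 s after thallium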
# PKD1 inh – PKD1 (human) kinase inhibition. inhibition, % (no concentration beside the values). Q15139. PKD1 kinase fluorescence polarization assay. 0.056% of 200,000 active; in the data active = inhibition above about 50%
# KCC2 mod – modulates chloride dependent transport by human KCC2 | 2.2% of 190,000 active | B-score of Tl+ flux slope (higher = more flux/activation; lower = inhibition) at 10 µM | KCC2 cells, thallium flux FluoZin-2 fluorescence;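 active = thallium flux slope and its plate-corrected score both differing from the plate sample mean at a set confidence after two filtering rounds, in either direction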;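 note: slope of fluorescence scaled to starting intensity during 10 to 20 s after thallium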
# KCC2 sec1 – KCC2 (human) modulation, secondary assay. shares compounds with KCC2 mod. HEK293-KCC2, thallium flux, FluoZin2 fluorescence; stronger effect = higher value. normalised thallium flux (F/F0 slope) at 10 µM. 15% of 3,700 active;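 active = thallium flux slope above the same plate's solvent-only control mean plus 3 SD; inconclusive = the two replicate wells disagree; inactive = no significant difference from solvent-only control wells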
# KCC2 bumet counter – bumetanide-insensitive thallium flux in KCC2 cells with ouabain, counter-screen | shares compounds with KCC2 mod | HEK293-KCC2 + bumetanide/ouabain, thallium flux FluoZin2; stronger effect = higher value | normalized thallium flux at 10 µM | 49% of 3,700 active | AID 1714;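 active = thallium entry rate above the same plate's blocked-transporter control wells by more than 3 SD; inconclusive = the two repeat wells disagree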;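 note: raw slope of fluorescence over initial fluorescence between 10 and 20 s after thallium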
# KCC2 secondary2 – confirmation of human KCC2 transport modulators. shares compounds with KCC2 mod. HEK293-KCC2, thallium flux FluoZin2 fluorescence; actives lie on both sides; F/F0 rise rate, 10–20 s post-thallium. normalized thallium flux at 10 µM. 23% of 3,700 active. AID 1715;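 active = thallium flux slope more than 3 SD above or below the plate's solvent-only control mean, mostly below; inconclusive = the two repeat wells disagreed; inactive = no significant shift from solvent-only controls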;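 note: raw slope with 0.1% DMSO as baseline and bumetanide as block control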
# HEK counter1 – parental HEK flux effect, counter-screen; shares compounds with KCC2 mod; HEK293 parental cells, thallium flux FluoZin2, ouabain; baseline-ratio fluorescence slope, 10–20 s after thallium; thallium flux rate (normalised fluorescence) at 10 µM; 46% of 3,700 active;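 active = thallium flux rate significantly above the same plate's solvent-only control wells, beyond their mean plus 3 SD; inconclusive = the two replicate wells gave conflicting results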
# KCC2 retest ouab – KCC2 (human) modulation, ouabain retest; shares compounds with KCC2 mod; HEK293-KCC2, thallium flux FluoZin2 fluorescence; bidirectional: low = inhibitor, high = activator; raw Tl+ flux slope (below DMSO = inhibition, above = activation) at 10 µM; 48% of 3,700 active; AID 1717;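 active = thallium flux slope beyond 3 SD from same-plate DMSO control mean in most replicates, usually higher, sometimes lower; inconclusive = repeat tests gave conflicting results; inactive = no significant difference from controls in most replicates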;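 note: slope of initial-normalized fluorescence between seconds 10 and 20 after thallium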
# HEK counter2 – acts in parental HEK cells, second KCC2 counter-screen | shares compounds with KCC2 mod | HEK293 parental, thallium flux FluoZin-2 fluorescence slope | thallium flux slope at 10 µM | 33% of 3,700 active | AID 1718;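 active = thallium flux slope above the same plate's solvent-control mean plus 3 SD in both duplicate wells; inconclusive = duplicate wells that disagreed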;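 note: run without ouabain in cells lacking the KCC2 cotransporter; slope of fluorescence scaled to its starting value between 10 and 20 s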
# * = called active by the depositor; ? = inconclusive; . = not tested or not shown.
SMILES,Rad51 HR inh,ROMK mod,PKD1 inh,KCC2 mod,KCC2 sec1,KCC2 bumet counter,KCC2 secondary2,HEK counter1,KCC2 retest ouab,HEK counter2
O=c1[nH]c(SCc2ccc(F)cc2Cl)nc2ccccc12,-22,0.19,7,-0.14,.,.,.,.,.,.
O=S1(=O)[C@H]2C[C@@H]3CC[C@]2(CN1Cc1cccc(F)c1)O3,-2,.,.,1.4,.,.,.,.,.,.
Cc1ccc(N=Cc2cc3c(cc2O)OC(N)=C(C#N)C3c2ccccc2)cc1 (stereo not given),-332,.,-12,-0.74,.,.,.,.,.,.
O=C(NC(=S)NNC(=O)c1cnccn1)c1ccc(Cl)cc1,7,1.2,.,9.1*,0.012,0.013*,0.036,?,?,?
COc1ccc(/C=N/NC(=O)CCSc2nc3ccccc3s2)cc1,2,1.7,-3,-0.0089,.,.,.,.,.,.
CCOc1ccc(CCNC(=O)C2CCC(=O)N2CCc2ccccc2)cc1OCC (stereo not given),5,.,1,.,0.016,0.004,0.031,0.0069,0.016,0.0098
CC(C)(C)c1cc(-c2n[nH]c(=S)n2-c2ccccc2F)n[nH]1,.,.,.,39*,0.0072,0.047*,0.045*,0.033*,0.042*,0.03*
Cc1ccc(NC(=O)Cn2nc(-c3ccccc3Cl)ccc2=O)c(Br)c1,7,-0.12,-4,0.13,.,.,.,.,.,.
CCn1c(-c2cc(-c3ccc(C)cc3)nc3ccccc23)n[nH]c1=S,-5,0.0011,2,7.9*,?,0.049*,0.036,0.015*,0.039*,0.017*
O=C(CSc1nc2c(c(=O)n1-c1ccccc1)SCC2)N1CCN(c2ccccc2)CC1,3,.,-5,-7.6*,0.0067,0.0061,0.032,0.0069,0.012*,?
CCOc1ccc(NC2c3ccccc3C(=O)N2Cc2ccco2)cc1 (stereo not given),3,.,-3,-4.2*,0.0071,0.0055,0.028,0.0051*,0.016*,0.0086
Cc1oc(-c2cccs2)nc1CN1CCC(CO)(CCOc2ccccc2)CC1,-2,-1.6,4,0.03,.,.,.,.,.,.
O=C(NCC1CCCN(C(=O)c2cscn2)C1)c1ccc(-c2ccccc2)cc1 (stereo not given),-12,1.2,-4,-5.3*,0.0053,0.0045,0.021*,?,0.012*,0.011
O=S(=O)(Nc1ccc(-c2nc3cccnc3s2)cc1)c1ccccc1F,.,.,.,0.5,.,.,.,.,.,.
CC(C)CNC(=O)c1cccc(NC(=O)C(C)Oc2ccccc2)c1 (stereo not given),4,0.0066,-4,-0.02,.,.,.,.,.,.
COc1ccc(CCn2c(O)cc3nn(-c4nc5ccccc5s4)c(=O)c-3c2C)cc1,.,.,.,3.7*,0.007,0.0077*,0.03,0.01*,0.021,?
OCCN1CCN(c2cc(C(F)(F)F)nc3c(F)cccc23)CC1,-14,0.065,.,-0.37,.,.,.,.,.,.
O=C(Nc1ccc(-c2nc3cc(Cl)ccc3o2)cc1)C1CCCO1 (stereo not given),-7,.,1,-0.39,.,.,.,.,.,.
O=C1CC(C(=O)Nc2ccc(Cl)cc2[N+](=O)[O-])C2(CCCCC2)O1 (stereo not given),-6,.,2,0.34,.,.,.,.,.,.
Cc1cc2cc(C(c3nnnn3Cc3ccccc3)N3CCc4ccccc43)c(=O)[nH]c2cc1C (stereo not given),.,0.74,-4,.,0.013,0.0042,0.027,0.0072,0.014*,0.01
Cc1ccc(NC(=O)CCCSc2ccccc2)cc1S(=O)(=O)N1CCOCC1,-34,-1.7,-2,-3*,0.018,0.0044,?,0.0068,0.016,0.01

# Screening data: PubChem BioAssay, several laboratories
